ChEMBL document CHEMBL3603733, “Synthesis and biological evaluation of (3',5'-dichloro-2,6-dihydroxy-biphenyl-4-yl)-aryl/alkyl-methanone selective CB2 inverse agonist” (Bioorg Med Chem, 2015)
Activity calls are given as the source filed them. The rule behind the calls is not given here.

How the values were obtained:
[1] = target: T1, Cannabinoid receptor 1 (Homo sapiens, UniProt P21554); assay: Displacement of [3H]-CP55940 from CB1 receptor (unknown origin) expressed in HEK-CNG cell membranes after 90 mins by liquid scintillation counting analysis
[2] = target: T2, Cannabinoid receptor 2 (Homo sapiens, UniProt P34972); assay: Inverse agonist activity at CB2 receptor (unknown origin) expressed in HEK cells assessed as increase in cAMP production measured at 50 mins by ACTOne dye-based fluorescence assay in presence of forskolin and Ro 20-1724; format: functional, cell-based, HEK293
How it was run: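 HEK-CNG+CB1 or HEK-CNG+CB2 cells, plus parental HEK-CNG, were plated at 50,000 cells/well in DMEM with 10% FBS the day before. Membrane potential dye was loaded for 1 h in the dark at room temperature. At least six biological replicates were run, with non-linear fitting.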

[3] = target: T1, Cannabinoid receptor 1; assay: Inverse agonist activity at CB1 receptor (unknown origin) expressed in HEK cells assessed as increase in cAMP production measured at 50 mins by ACTOne dye-based fluorescence assay in presence of forskolin and Ro 20-1724; format: functional, cell-based, HEK293
How it was run: (§1)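 HEK-CNG+CB1 or HEK-CNG+CB2 cells, plus parental HEK-CNG, were plated at 50,000 cells/well in DMEM with 10% FBS the day before. Membrane potential dye was loaded for 1 h in the dark at room temperature. Ligands were added at 5x10⁻⁶ to 5x10⁻¹⁰ final, with 25 µM Ro 20-1724 and 800 nM forskolin, in DPBS with 2.5% DMSO. Fluorescence (Ex 540, Em 590 nm) was read at 50 min. At least six biological replicates were run, with non-linear fitting.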

[4] = target: T1, Cannabinoid receptor 1; assay: Inverse agonist activity at CB1 receptor (unknown origin) expressed in HEK cells assessed as increase in cAMP production at 5 x 10^-6 to 5 x 10^-10 M measured at 50 mins by ACTOne dye-based fluorescence assay in presence of forskolin and Ro 20-1724 relative to control; format: functional, cell-based; details: HEK293
How it was run: as §1

[5] = target: T2, Cannabinoid receptor 2; assay: Inverse agonist activity at CB2 receptor (unknown origin) expressed in HEK cells assessed as increase in cAMP production at 5 x 10^-6 to 5 x 10^-10 M measured at 50 mins by ACTOne dye-based fluorescence assay in presence of forskolin and Ro 20-1724 relative to control; format: functional, cell-based; details: HEK293
How it was run: as §1

[6] = target: T2, Cannabinoid receptor 2; assay: Displacement of [3H]-CP55940 from CB2 receptor (unknown origin) expressed in HEK-CNG cell membranes after 90 mins by liquid scintillation counting analysis
[7] = target: T2, Cannabinoid receptor 2; assay: Non-competitive antagonist activity at CB2 receptor (unknown origin) expressed in HEK cells incubated in dark condition for 30 mins prior to CP55940 addition measured at 50 mins by Schild plot analysis; format: cell-based; details: HEK293
How it was run: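 HEK-CNG+CB2 cells were loaded with membrane potential dye. After 30 min, antagonist in DPBS with 2.5% DMSO was added and incubated 30 more min in the dark at room temperature. CP 55,940 was then added with 25 µM Ro 20-1724 and 800 nM forskolin (final). Fluorescence was read at 50 min.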

[8] = species on record: Homo sapiens; assay: Selectivity ratio of Ki for CB1 receptor (unknown origin) to Ki for CB2 receptor (unknown origin)

T2 sequence (P34972 whole entry): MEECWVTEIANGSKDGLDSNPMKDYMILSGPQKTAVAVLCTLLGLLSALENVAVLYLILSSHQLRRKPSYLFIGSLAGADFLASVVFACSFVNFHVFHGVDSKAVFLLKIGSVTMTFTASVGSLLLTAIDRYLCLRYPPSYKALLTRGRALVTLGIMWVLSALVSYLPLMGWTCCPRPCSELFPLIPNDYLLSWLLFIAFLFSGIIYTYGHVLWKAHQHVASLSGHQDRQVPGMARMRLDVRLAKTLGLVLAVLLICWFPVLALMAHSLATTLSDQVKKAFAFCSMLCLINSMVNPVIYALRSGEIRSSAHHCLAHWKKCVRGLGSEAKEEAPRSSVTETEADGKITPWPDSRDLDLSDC
T1 sequence (P21554 whole entry): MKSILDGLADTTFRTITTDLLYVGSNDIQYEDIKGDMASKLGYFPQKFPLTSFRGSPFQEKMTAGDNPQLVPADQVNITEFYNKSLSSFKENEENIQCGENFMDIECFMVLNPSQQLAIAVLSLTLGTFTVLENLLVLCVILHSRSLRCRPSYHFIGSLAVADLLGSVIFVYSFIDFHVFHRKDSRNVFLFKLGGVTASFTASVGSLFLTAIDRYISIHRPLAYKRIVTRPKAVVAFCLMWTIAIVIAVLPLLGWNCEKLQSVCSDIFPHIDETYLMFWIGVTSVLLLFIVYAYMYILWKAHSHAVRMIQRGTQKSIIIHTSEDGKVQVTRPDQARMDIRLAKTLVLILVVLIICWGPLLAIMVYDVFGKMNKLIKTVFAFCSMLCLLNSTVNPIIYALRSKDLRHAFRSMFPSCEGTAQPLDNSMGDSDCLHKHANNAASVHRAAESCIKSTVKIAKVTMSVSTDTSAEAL

Row | Structure (SMILES) | Ki [1] | EC50 ([2]; hek293) | EC50 ([3]; hek293) | Efficacy [4] | Efficacy [5] | Ki [6] | EC50 ([2]; read-out: EC50) | inhibition [7] | Ratio Ki [8] | EC50 ([3]; read-out: EC50)
1 | Cc1cc(C)cc(C(=O)c2cc(O)c(-c3cc(Cl)cc(Cl)c3)c(O)c2)c1 | > 10 µM | Not Active | Not Active | inactive | inactive | > 10000 nM |  |  |  | 
2 | Cc1ccc(Cn2nc(C(=O)NC3C4(C)CCC(C4)C3(C)C)cc2-c2ccc(Cl)c(C)c2)cc1 (configuration not stated) [SR-144528] |  |  | Not Active | inactive | 80.8% |  |  |  |  | 
3 | CCCc1ccc(C(=O)c2cc(O)c(-c3cc(Cl)cc(Cl)c3)c(O)c2)cc1 | > 10 µM |  | Not Active |  | 50% | 59.9 nM | 28.8 nM |  |  | 
4 | O=C(c1ccccc1)c1cc(O)c(-c2cc(Cl)cc(Cl)c2)c(O)c1 |  |  | Not Active | inactive | 54.8% |  |  | Active | 39.4 | 
5 | O=C(c1ccc(Cl)cc1)c1cc(O)c(-c2cc(Cl)cc(Cl)c2)c(O)c1 | 4.65 µM |  |  | 169% | 119% | 121 nM | 89.7 nM |  | 38.5 | 3.28 µM
6 | CCCCCCC(=O)c1cc(O)c(-c2cc(Cl)cc(Cl)c2)c(O)c1 | > 10 µM | Not Active | Not Active |  |  | > 10000 nM |  |  |  | 
7 | O=C(c1cc(O)c(-c2cc(Cl)cc(Cl)c2)c(O)c1)C1CCCCC1 | 0.299 µM |  |  | inactive | inactive | 1590 nM | 2540 nM |  | 0.19 | > 5 µM
8 | CCc1cccc(C(=O)c2cc(O)c(-c3cc(Cl)cc(Cl)c3)c(O)c2)c1 | > 10 µM |  | Not Active | inactive | 184% | 1720 nM | > 5000 nM |  | > 5.82 | 
9 | COc1cc(C(=O)c2ccc(Cl)cc2)cc(OC)c1-c1cc(Cl)cc(Cl)c1 | > 10 µM | Not Active | Not Active |  |  | > 10000 nM |  |  |  | 
10 | COc1cc(C(=O)c2ccc(C)cc2)cc(OC)c1-c1cc(Cl)cc(Cl)c1 | > 10 µM | Not Active | Not Active | inactive | inactive | > 10000 nM |  |  |  | 
11 | CCCCc1ccc(C(=O)c2cc(OC)c(-c3cc(Cl)cc(Cl)c3)c(OC)c2)cc1 | > 10 µM | Not Active | Not Active | inactive | inactive | > 10000 nM |  |  |  | 
12 | CC(C)(C)c1ccc(C(=O)c2cc(O)c(-c3cc(Cl)cc(Cl)c3)c(O)c2)cc1 | 2.53 µM |  | Not Active |  | 275% | 3170 nM | 3970 nM |  |  | 
13 | O=C(c1ccc(O)cc1)c1cc(O)c(-c2cc(Cl)cc(Cl)c2)c(O)c1 | > 10 µM |  | Not Active | inactive | 75.6% | > 10000 nM | > 5000 nM |  |  | 
14 | CCCCc1ccc(C(=O)c2cc(O)c(-c3cc(Cl)cc(Cl)c3)c(O)c2)cc1 | > 10 µM |  | Not Active | inactive | 176% | 464 nM | 254 nM | Active | > 21.5 | 
15 | CCCCc1ccc(C(=O)c2cc(O)c(-c3cc(Cl)cc(Cl)c3)c(OC)c2)cc1 | > 10 µM |  | Not Active |  | 108% | > 10000 nM | > 5000 nM |  |  | 
16 | O=C(c1ccc(C(F)(F)F)cc1)c1cc(O)c(-c2cc(Cl)cc(Cl)c2)c(O)c1 | > 10 µM |  |  | 37% | 49.7% | > 10000 nM | > 5000 nM |  |  | > 5 µM
17 | Cc1ccc(C(=O)c2cc(O)c(-c3cc(Cl)cc(Cl)c3)c(O)c2)cc1 | 9.43 µM |  | Not Active | inactive | 230% | 258 nM | 118 nM |  | 36.6 | 
18 | CC(C)c1ccc(C(=O)c2cc(O)c(-c3cc(Cl)cc(Cl)c3)c(O)c2)cc1 | 3.33 µM |  | Not Active |  | 56% | 161 nM | 182 nM |  |  | 
19 | COc1cc(C(=O)c2ccc(Cl)cc2)cc(O)c1-c1cc(Cl)cc(Cl)c1 | > 10 µM |  |  | 71.3% | 97.5% | > 10000 nM | > 5000 nM |  |  | 2.88 µM
20 | O=C(c1cccc(C(F)(F)F)c1)c1cc(O)c(-c2cc(Cl)cc(Cl)c2)c(O)c1 | 4.13 µM | Not Active | Not Active |  |  | > 10000 nM |  |  |  | 
21 | Cc1cccc(C(=O)c2cc(O)c(-c3cc(Cl)cc(Cl)c3)c(O)c2)c1 | > 10 µM | Not Active | Not Active |  |  | 2620 nM |  |  |  | 
22 | COc1cc(C(=O)c2ccc(C)cc2)cc(O)c1-c1cc(Cl)cc(Cl)c1 | > 10 µM |  | Not Active |  | 129% | > 10000 nM | > 5000 nM |  |  | 
23 | CCc1ccc(C(=O)c2cc(O)c(-c3cc(Cl)cc(Cl)c3)c(O)c2)cc1 | 1.14 µM |  | Not Active |  | 52.2% | 37.6 nM | 29.5 nM | Active |  | 
